Reference: ChEMBL document CHEMBL5705899 (Biochem J, 2014)
Calls of active or inactive are those of the source. The calls are words filed in the database; no cut-off is given here.

Legend:
[1] = target: Serine/threonine-protein kinase N1 (Homo sapiens) (UniProt Q16512); test: Inhibition of human PRK1 at 1 uM using RBER-CHKtide as substrate in presence of 33P-ATP by ProQinase assay
[2] = target: Serine/threonine-protein kinase WNK2 (Homo sapiens) (UniProt Q9Y3S1); test: Inhibition of human WNK2 at 1 uM using RBER-CHKtide as substrate in presence of 33P-ATP by ProQinase assay
[3] = target: Serine/threonine-protein kinase MRCK beta (Homo sapiens) (UniProt Q9Y5S2); test: Inhibition of human CDC42BPB at 1 uM using RB-S6P as substrate in presence of 33P-ATP by ProQinase assay
[4] = target: Serine/threonine-protein kinase Sgk3 (Homo sapiens) (UniProt Q96BR1); test: Inhibition of human SGK3 at 1 uM using RBER-GSK3 as substrate in presence of 33P-ATP by ProQinase assay
[5] = target: Mitogen-activated protein kinase 1 (Homo sapiens) (UniProt P28482); test: Inhibition of recombinant human N-terminal GST-tagged ERK2 (2 to 360 residues) expressed in Escherichia coli assessed as remaining activity at 1 uM using MBP as substrate incubated for 30 mins in presence of [gamma-33P]ATP by filter binding method relative to control
[6] = target: Tyrosine-protein kinase SYK (Homo sapiens) (UniProt P43405); test: Inhibition of recombinant human N-terminal His6-tagged SYK (1 to 635 residues) expressed in baculovirus infected Sf21 cells assessed as remaining activity at 1 uM using Poly (Glu,Tyr) as substrate incubated for 30 mins in presence of [gamma-33P]ATP by filter binding method relative to control
[7] = target: Casein kinase I isoform alpha (Homo sapiens) (UniProt P48729); test: Inhibition of human CK1alpha1 at 1 uM using casein as substrate in presence of 33P-ATP by ProQinase assay
Homo sapiens [8] = species: Homo sapiens; test: Inhibition of recombinant human N-terminal His6-tagged PI3Kalpha E542K mutant (2 to 1068 residues)/p85A (1 to 724 residues) expressed in baculovirus expression system at 1 uM using diC8 PIP2 as substrate incubated for 80 mins by ADP-Glo assay
[9] = target: Phosphatidylinositol 4-kinase alpha (Homo sapiens, UniProt P42356); test: Inhibition of PI4Kalpha (unknown origin) using D-myo-PtdIns as substrate incubated for 45 mins by ADP-Glo assay
How it was run: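 PI4Kα: 1 nM enzyme, 72 μM ATP, 25 μM PtdIns. PI4Kβ: 2 nM enzyme, 220 μM ATP, 50 μM PtdIns. Reactions ran 45 min at ambient temperature; ADP-Glo reagent was added for 40 min, then detection reagent for 30 min, then luminescence was read.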

[10] = target: Homeodomain-interacting protein kinase 3 (Homo sapiens) (UniProt Q9H422); test: Inhibition of human HIPK3 at 1 uM using RBER-CHKtide as substrate in presence of 33P-ATP by ProQinase assay
[11] = target: Tyrosine-protein kinase Blk (Homo sapiens) (UniProt P51451); test: Inhibition of human BLK at 1 uM using polyEY as substrate in presence of 33P-ATP by ProQinase assay
[12] = target: Phosphorylase b kinase gamma catalytic chain, skeletal muscle/heart isoform (Homo sapiens) (UniProt Q16816); test: Inhibition of human PHKG1 at 1 uM using 3xChocktide-PKC as substrate in presence of 33P-ATP by ProQinase assay
[13] = target: Ephrin type-B receptor 4 (Homo sapiens) (UniProt P54760); test: Inhibition of recombinant human N-terminal His6-tagged EPHB4 (561 to 987 residues) expressed in baculovirus infected Sf21 cells assessed as remaining activity at 1 uM using Poly (Glu,Tyr) as substrate incubated for 30 mins in presence of [gamma-33P]ATP by filter binding method relative to control
[14] = target: Dual specificity tyrosine-phosphorylation-regulated kinase 2 (Homo sapiens) (UniProt Q92630); test: Inhibition of recombinant human N-terminal GST-tagged DYRK2 (3 to 528 residues) expressed in Escherichia coli assessed as remaining activity at 1 uM using KKISGRLSPIMTEQ as substrate incubated for 30 mins in presence of [gamma-33P]ATP by filter binding method relative to control
[15] = target: Serine/threonine-protein kinase SIK2 (Homo sapiens) (UniProt Q9H0K1); test: Inhibition of human SNF1LK2 at 1 uM using RBER-CHKtide as substrate in presence of 33P-ATP by ProQinase assay
[16] = target: Serine/threonine-protein kinase MARK2 (Homo sapiens) (UniProt Q7KZI7); test: Inhibition of human MARK2 at 1 uM using RBER-CHKtide as substrate in presence of 33P-ATP by ProQinase assay
[17] = target: Mitogen-activated protein kinase kinase kinase kinase 5 (Homo sapiens) (UniProt Q9Y4K4); test: Inhibition of human MAP4K5 at 1 uM using casein as substrate in presence of 33P-ATP by ProQinase assay
[18] = target: Mitogen-activated protein kinase 8 (Homo sapiens) (UniProt P45983); test: Inhibition of human JNK1 at 1 uM using ATF2 as substrate in presence of 33P-ATP by ProQinase assay
Homo sapiens [19] = species: Homo sapiens; test: Inhibition of human CDK1/CycA2 at 1 uM using RBER-CHKtide as substrate in presence of 33P-ATP by ProQinase assay
[20] = target: Serine/threonine-protein kinase Nek1 (Homo sapiens) (UniProt Q96PY6); test: Inhibition of human NEK1 at 1 uM using RBER-CHKtide as substrate in presence of 33P-ATP by ProQinase assay
[21] = target: Activin receptor type-2B (Homo sapiens) (UniProt Q13705); test: Inhibition of human ACVR2B at 1 uM using RB-CTF as substrate in presence of 33P-ATP by ProQinase assay
[22] = target: Vascular endothelial growth factor receptor 2 (Homo sapiens) (UniProt P35968); test: Inhibition of human VEGFR2 at 1 uM using polyEY as substrate in presence of 33P-ATP by ProQinase assay
[23] = target: Serine/threonine-protein kinase N2 (Homo sapiens) (UniProt Q16513); test: Inhibition of human PRK2 at 1 uM using RBER-CHKtide as substrate in presence of 33P-ATP by ProQinase assay
U2OS = test: Inhibition of PI3K in human U2OS cells expressing GFP-PHAkt1 assessed as reduction in IGF-stimulated PtdIns(3,4,5)P3/PtdIns(3,4)P2 level […] at 1 uM pre incubated for 1 hr followed by IGF stimulation and measured after 15 mins by Alexa Fluor 488 staining based fluorescence microscopic analysis; format: subcellular; conditions: time 1.25 hrs
[24] = target: SRSF protein kinase 3 (Homo sapiens) (UniProt Q9UPE1); test: Inhibition of human STK23 at 1 uM using RBER-CHKtide as substrate in presence of 33P-ATP by ProQinase assay
[25] = target: Testis-specific serine/threonine-protein kinase 2 (Homo sapiens) (UniProt Q96PF2); test: Inhibition of human TSK2 at 1 uM using RBER-CHKtide as substrate in presence of 33P-ATP by ProQinase assay

Chain of Serine/threonine-protein kinase MRCK beta (Homo sapiens) (Q9Y5S2 whole entry): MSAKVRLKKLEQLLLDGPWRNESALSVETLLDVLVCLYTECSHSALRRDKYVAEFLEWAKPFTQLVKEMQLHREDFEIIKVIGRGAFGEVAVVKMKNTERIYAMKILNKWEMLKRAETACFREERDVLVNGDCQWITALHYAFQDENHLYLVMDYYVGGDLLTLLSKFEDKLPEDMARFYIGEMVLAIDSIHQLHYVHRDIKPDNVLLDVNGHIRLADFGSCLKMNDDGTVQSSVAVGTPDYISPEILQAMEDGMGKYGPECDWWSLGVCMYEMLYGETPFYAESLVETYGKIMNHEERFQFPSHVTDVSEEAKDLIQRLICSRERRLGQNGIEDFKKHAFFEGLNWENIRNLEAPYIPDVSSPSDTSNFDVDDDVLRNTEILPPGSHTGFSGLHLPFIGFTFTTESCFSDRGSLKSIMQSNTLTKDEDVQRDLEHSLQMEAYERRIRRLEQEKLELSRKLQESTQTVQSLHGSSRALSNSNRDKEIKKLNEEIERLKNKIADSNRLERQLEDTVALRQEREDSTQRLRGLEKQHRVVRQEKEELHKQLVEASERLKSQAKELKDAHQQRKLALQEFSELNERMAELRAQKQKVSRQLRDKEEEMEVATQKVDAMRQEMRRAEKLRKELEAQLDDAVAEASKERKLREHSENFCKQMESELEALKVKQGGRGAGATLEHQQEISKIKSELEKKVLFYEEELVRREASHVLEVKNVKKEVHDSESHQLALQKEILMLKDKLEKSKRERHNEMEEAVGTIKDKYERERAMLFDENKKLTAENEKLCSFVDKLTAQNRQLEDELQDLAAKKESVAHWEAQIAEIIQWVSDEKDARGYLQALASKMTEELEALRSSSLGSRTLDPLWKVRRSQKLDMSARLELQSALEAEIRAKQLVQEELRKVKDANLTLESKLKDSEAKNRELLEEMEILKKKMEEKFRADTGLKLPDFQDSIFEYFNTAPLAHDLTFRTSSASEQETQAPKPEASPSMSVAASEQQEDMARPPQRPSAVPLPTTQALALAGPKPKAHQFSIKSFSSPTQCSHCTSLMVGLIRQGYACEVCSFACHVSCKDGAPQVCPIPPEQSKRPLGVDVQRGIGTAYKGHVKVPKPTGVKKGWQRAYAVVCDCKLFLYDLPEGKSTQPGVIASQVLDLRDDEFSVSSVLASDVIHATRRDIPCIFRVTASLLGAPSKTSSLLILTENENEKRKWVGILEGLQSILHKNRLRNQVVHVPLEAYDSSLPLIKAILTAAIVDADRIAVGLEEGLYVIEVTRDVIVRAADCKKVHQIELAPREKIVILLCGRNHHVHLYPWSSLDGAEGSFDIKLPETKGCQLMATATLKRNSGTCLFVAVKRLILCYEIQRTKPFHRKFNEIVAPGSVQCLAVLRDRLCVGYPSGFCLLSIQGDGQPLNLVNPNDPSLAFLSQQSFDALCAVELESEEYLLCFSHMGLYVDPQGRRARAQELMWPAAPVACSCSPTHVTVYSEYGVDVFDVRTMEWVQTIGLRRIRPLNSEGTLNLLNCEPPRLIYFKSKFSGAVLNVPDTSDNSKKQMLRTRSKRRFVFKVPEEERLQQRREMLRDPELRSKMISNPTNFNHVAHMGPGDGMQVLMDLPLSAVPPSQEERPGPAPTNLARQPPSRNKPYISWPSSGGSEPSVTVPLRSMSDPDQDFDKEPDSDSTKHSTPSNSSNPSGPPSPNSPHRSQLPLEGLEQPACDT
Chain of Casein kinase I isoform alpha (Homo sapiens) (P48729 2-337 limits assumed): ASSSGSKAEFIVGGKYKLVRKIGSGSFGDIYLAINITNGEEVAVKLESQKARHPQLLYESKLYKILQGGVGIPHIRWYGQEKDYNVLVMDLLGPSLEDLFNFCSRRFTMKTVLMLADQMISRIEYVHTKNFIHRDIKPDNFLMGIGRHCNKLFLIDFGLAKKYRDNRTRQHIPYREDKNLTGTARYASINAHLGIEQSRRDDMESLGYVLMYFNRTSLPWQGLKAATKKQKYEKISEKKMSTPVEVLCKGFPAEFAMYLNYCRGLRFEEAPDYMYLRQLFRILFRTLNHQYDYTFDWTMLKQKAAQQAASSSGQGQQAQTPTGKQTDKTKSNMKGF
Chain of Mitogen-activated protein kinase 8 (Homo sapiens) (P45983 whole entry): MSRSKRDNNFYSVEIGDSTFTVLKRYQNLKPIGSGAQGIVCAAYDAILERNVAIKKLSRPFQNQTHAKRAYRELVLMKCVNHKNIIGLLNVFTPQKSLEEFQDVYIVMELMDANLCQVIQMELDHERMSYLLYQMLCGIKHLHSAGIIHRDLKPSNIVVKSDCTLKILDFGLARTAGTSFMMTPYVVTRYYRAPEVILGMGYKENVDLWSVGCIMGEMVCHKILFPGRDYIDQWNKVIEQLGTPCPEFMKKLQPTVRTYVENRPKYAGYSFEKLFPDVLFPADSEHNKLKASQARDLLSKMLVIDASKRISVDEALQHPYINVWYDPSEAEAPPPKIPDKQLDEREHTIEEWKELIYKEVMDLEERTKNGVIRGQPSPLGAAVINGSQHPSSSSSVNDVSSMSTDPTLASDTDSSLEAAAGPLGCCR
Chain of Serine/threonine-protein kinase WNK2 (Homo sapiens) (Q9Y3S1 whole entry): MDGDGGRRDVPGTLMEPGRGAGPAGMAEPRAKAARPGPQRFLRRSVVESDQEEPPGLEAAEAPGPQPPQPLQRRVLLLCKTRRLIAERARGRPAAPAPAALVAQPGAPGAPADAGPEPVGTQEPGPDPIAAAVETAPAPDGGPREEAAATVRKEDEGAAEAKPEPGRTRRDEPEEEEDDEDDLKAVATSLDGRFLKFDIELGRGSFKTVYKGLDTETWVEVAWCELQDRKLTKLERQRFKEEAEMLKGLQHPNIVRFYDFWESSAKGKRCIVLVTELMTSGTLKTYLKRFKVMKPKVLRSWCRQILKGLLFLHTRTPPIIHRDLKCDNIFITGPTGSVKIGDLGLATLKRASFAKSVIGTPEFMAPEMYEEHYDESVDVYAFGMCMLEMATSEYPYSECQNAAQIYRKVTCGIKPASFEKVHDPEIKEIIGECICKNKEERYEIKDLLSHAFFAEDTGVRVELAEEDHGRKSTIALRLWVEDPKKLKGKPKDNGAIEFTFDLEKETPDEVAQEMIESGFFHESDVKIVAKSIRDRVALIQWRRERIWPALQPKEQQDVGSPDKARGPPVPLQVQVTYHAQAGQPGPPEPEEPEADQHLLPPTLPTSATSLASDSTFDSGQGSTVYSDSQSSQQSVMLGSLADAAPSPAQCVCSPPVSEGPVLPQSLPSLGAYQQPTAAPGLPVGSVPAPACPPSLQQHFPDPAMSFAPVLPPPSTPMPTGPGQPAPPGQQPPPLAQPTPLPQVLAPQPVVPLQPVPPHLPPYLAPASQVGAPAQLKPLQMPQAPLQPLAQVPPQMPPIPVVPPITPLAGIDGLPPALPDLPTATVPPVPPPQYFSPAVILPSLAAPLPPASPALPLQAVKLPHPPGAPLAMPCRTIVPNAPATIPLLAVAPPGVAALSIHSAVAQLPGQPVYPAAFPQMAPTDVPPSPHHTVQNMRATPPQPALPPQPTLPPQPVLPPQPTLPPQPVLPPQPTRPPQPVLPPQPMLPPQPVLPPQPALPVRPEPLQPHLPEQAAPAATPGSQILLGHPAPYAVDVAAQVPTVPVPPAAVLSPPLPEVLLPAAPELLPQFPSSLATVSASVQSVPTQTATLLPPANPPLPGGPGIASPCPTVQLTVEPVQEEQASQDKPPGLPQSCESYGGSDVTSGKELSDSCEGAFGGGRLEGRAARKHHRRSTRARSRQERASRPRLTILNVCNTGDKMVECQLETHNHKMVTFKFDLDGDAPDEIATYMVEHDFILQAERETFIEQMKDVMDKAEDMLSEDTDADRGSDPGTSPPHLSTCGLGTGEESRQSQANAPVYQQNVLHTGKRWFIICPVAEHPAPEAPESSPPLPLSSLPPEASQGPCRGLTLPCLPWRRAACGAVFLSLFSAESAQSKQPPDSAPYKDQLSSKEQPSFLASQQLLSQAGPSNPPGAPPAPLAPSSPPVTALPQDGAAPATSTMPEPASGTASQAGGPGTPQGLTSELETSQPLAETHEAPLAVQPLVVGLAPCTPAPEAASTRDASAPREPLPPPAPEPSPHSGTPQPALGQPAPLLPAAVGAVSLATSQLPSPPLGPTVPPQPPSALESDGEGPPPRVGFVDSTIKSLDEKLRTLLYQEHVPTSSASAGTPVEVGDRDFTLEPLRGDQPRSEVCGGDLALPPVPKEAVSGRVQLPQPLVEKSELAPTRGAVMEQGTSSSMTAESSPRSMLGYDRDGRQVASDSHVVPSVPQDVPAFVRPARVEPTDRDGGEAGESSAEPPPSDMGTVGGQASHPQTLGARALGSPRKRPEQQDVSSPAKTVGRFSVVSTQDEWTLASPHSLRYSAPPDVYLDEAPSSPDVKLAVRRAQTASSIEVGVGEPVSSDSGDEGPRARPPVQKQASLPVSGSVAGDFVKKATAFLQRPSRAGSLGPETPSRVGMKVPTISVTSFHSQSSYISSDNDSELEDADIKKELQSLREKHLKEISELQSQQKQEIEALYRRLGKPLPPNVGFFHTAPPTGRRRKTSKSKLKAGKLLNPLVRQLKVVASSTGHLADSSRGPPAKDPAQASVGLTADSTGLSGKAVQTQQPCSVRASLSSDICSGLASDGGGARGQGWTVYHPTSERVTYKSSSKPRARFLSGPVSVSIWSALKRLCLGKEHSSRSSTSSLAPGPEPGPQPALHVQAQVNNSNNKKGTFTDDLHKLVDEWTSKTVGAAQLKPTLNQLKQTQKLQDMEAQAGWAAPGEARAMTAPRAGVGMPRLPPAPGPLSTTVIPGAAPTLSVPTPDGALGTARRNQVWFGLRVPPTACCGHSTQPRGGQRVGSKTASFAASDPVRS
Chain of Mitogen-activated protein kinase 1 (Homo sapiens) (P28482 whole entry, the tested form may be a part): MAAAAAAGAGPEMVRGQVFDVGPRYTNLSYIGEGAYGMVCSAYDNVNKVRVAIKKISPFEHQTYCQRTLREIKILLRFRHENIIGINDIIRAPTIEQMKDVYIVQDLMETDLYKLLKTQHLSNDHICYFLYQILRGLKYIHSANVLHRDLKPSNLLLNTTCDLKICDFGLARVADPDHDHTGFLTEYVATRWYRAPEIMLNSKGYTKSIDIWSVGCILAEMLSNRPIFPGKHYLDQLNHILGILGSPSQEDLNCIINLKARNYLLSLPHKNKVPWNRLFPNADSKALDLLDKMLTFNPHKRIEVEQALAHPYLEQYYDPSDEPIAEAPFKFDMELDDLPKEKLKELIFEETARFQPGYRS

In the case of `CC(C)(O)CNc1ncc(-c2ccnc(Nc3ccnc(Cl)c3)n2)c(CC2CC2)n1`, the inhibition [1] is reported as “inactive”, the inhibition [2] is reported as “inactive” and the inhibition [3] is reported as “inactive”. For the same compound, the inhibition [4] was “inactive”, the Activity [5] was 116% and the Activity [6] was 91%. For the same compound, the inhibition [7] was “inactive”, the inhibition (Homo sapiens [8]) was “inactive” and the IC50 [9] was 4.07 µM. For the same compound, the inhibition [10] was “inactive”, the inhibition [11] was “inactive” and the inhibition [12] was “inactive”. For the same compound, the Activity [13] was 106%, the Activity [14] was 109% and the inhibition [15] was “inactive”. The inhibition [16] was “inactive”, the inhibition [17] was “inactive” and the inhibition [18] was “inactive”. For the same compound, the inhibition (Homo sapiens [19]) was “inactive”, the inhibition [20] was “inactive” and the inhibition [21] was “inactive”. The inhibition [22] was “inactive”, the inhibition [23] was “inactive” and the inhibition (U2OS) was “inactive”. The inhibition [24] was “inactive” and the inhibition [25] was “inactive”.
